# Measurements: ChEMBL document CHEMBL1926549, “First chemical feature-based pharmacophore modeling of potent retinoidal retinoic acid metabolism blocking agents (RAMBAs): identification of novel RAMBA scaffolds” (Eur J Med Chem, 2012)
# Key:
# Cricetinae = experiment: Inhibition of CYP26 in hamster liver microsomes assessed as [11,12-[3H]ATRA metabolism at 100 nM treated 3 mins before [11,12,3H]ATRA addition measured after 30 mins by HPLC analysis; details: Microsome
# Outline: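 Hamster liver microsomes (500 μg/mL stock) were used in 0.1 M phosphate buffer, pH 7.4, with NADPH (20 mM stock), MgCl2 and BSA. Inhibitor at 100 nM in DMSO was preincubated for 3 min at 37 °C. [11,12-3H]-ATRA was then added at 20 μM and incubated 30 min under oxygen at 37 °C. The reaction was stopped with formic acid, extracted with ethyl acetate/methanol/BHA, and radiolabelled polar metabolites were quantified by HPLC.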
# [1] = Inhibition of CYP26 in hamster liver microsomes assessed as [11,12-[3H]ATRA metabolism treated 3 mins before [11,12,3H]ATRA addition measured after 30 mins by HPLC analysis; design: species or system Cricetinae, Microsome
Compound,inhibition (Cricetinae) [%],IC50 [1] [nM]
C/C(=N\CCCCCC/N=C(\C)c1cc(O)ccc1O)c1cc(O)ccc1O,22.2,–
CCOC(=O)CCCCCCCCCCCCCCCCC(=O)OCC,29.5,–
CCOC(=O)c1cnn(-c2ccc(Cc3ccc(-n4ncc(C(=O)OCC)c4C)cc3)cc2)c1C,49.8,–
O=C(Nc1ccc(OCCCCCOc2ccccc2)cc1)C(F)(F)F,34.8,–
COc1cc(/C=N/CCCC/N=C/c2cc(OC)c(OC)c(OC)c2)cc(OC)c1OC,27.3,–
Cc1nc(N)nc(O)c1CCCNc1ccc(CCCCC(=O)CCl)cc1,42.8,–
COC(=O)c1cc(OCC#CC#CCOc2ccc(O)c(C(=O)OC)c2)ccc1O,17.9,–
Cc1nc(N)nc(O)c1CCCNc1ccc(CCCCC2(CCl)OCCO2)cc1,29.4,–
COC(=O)CCCCCc1ccc(Cc2ccc(CCCCCC(=O)OC)cc2)cc1,31.4,–
CCCCCCC(CCCCCCCCCCC(=O)OC(C)(C)C)OC(C)=O (stereo not given),36.2,–
COC(=O)/C=C(C)/C=C/C=C(C)/C=C/C1=C(C)C(n2ccnc2)CCC1(C)C (racemic),–,0.009
CC1=C(/C=C/C(C)=C/C=C/C(C)=C/C(=O)O)C(C)(C)CCC1n1cncn1 (racemic),–,5.84

# Further lines, results first:
inhibition (Cricetinae) [%],IC50 [1] [nM],Compound
33.8,–,Cc1cc(CC(C)C2CCC(C)C(c3ccc(O)c(C)c3)C2)ccc1O (stereo not given)
–,0.05,CC1=C(/C=C/C(C)=C/C=C/C(C)=C/C(=O)n2ccnc2)C(C)(C)CCC1n1cncn1 (racemic)
54.7,–,CCOC(=O)/C=C(\C)NCCSSCCN/C(C)=C/C(=O)OCC
–,2,COC(=O)/C=C(C)/C=C/C=C(C)/C=C/C1=C(C)C(n2cncn2)CCC1(C)C (racemic)
28.5,–,COc1ccc(/C(C)=N/OC(=O)c2cc(OC)c(OC)c(OC)c2)cc1CSc1ccccn1
38.6,–,C/C(=N\Cc1cccc(C/N=C(\C)c2ccccc2O)c1)c1ccccc1O
20.5,–,CC(SCCCCCCCCCCSC(C)C(=O)O)C(=O)O (stereo not given)
30.4,–,O=C(Oc1ccc(CC/C=C/CCc2ccc(OC(=O)c3ccccc3)cc2)cc1)c1ccccc1
32.7,–,Nc1nc(Cl)cc(NCCCCCCCCCCNc2cc(Cl)nc(N)n2)n1
–,2.33,CC1=C(/C=C/C(C)=C/C=C/C(C)=C/C(=O)O)C(C)(C)CCC1n1ccnc1 (racemic)
18.1,–,Nc1nc(Cl)cc(NCCCCCCCCNc2cc(Cl)nc(N)n2)n1
34.3,–,CCOc1cc(/C=N/N2CCN(/N=C/c3ccc(O)c(OCC)c3)CC2)ccc1O
21.2,–,CNC(=S)N/N=C(\C)CCCCCCCCCCCC/C(C)=N/NC(=S)NC
